From ChEMBL document CHEMBL1143271, “Synthesis and CB1 cannabinoid receptor affinity of 4-alkoxycarbonyl-1,5-diaryl-1,2,3-triazoles” (Bioorg Med Chem Lett, 2009) come the findings set out here.

The experiment concerns the target Cannabinoid receptor 1 (Rattus norvegicus, UniProt P20272). The experiment can be described thus: Displacement of [3H]SR141716 from CB1 receptor in rat cerebellum homogenate. It counts as tissue-based. The method, boiled down: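 Competition binding against [3H]SR141716 in rat cerebellum homogenates. Each concentration was run in triplicate, and each experiment was repeated three times. Data were fitted by non-linear regression, and values are mean ± SEM of three experiments.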
On the technique in general: Displacement assays read how much labelled ligand stays bound in the presence of the test substance.

Each structure is given as a SMILES string.

Cannabinoid receptor 1, sequence (P20272 whole entry): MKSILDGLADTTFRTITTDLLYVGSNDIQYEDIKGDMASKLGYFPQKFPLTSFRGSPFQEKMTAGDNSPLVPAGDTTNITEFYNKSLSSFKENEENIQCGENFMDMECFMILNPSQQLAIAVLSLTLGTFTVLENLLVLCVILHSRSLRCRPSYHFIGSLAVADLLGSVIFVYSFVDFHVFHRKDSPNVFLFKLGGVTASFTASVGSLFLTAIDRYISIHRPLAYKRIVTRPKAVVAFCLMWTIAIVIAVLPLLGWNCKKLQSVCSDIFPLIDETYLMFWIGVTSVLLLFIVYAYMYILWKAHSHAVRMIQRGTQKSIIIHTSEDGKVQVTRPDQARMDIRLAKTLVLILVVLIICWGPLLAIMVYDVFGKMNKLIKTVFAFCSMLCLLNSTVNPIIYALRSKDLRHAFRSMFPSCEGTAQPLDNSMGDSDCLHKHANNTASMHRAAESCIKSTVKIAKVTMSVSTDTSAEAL

On to `O=C(NN1CCCCC1)c1nnn(-c2ccc(Cl)cc2Cl)c1-c1ccc(Cl)cc1`, for which the affinity, expressed as Ki, was 590 nM. Consider `O=C(Oc1ccccc1)c1nnn(-c2ccc(Cl)cc2Cl)c1-c1ccc(Cl)cc1`, for which the Ki was 11 nM. As to `O=C(OCc1ccccc1)c1nnn(-c2ccc(Cl)cc2Cl)c1-c1ccc(Cl)cc1`, affinity was put at a Ki of 97 nM.

On to `COC(=O)c1nnn(-c2ccc(Cl)cc2)c1-c1ccc(Cl)cc1`, for which the affinity, expressed as Ki, was 4400 nM. Compound `CCCOC(=O)c1nnn(-c2ccc(Cl)cc2Cl)c1-c1ccc(Cl)cc1` came in with a Ki of 4.6 nM. Under `Clc1ccc(-c2cnnn2-c2ccc(Cl)cc2)cc1` stands 6900 nM; under `Clc1ccc(-c2cnnn2-c2ccc(Cl)cc2Cl)cc1`, 1420 nM; under `O=C(OC1CCCCC1)c1nnn(-c2ccc(Cl)cc2Cl)c1-c1ccc(Cl)cc1`, 240 nM. Consider `CCOC(=O)c1nnn(-c2ccc(Cl)cc2Cl)c1-c1ccc(Cl)cc1`, for which the affinity, expressed as Ki, was 180 nM. For `COC(=O)c1nnn(-c2ccc(Cl)cc2Cl)c1-c1ccc(Cl)cc1`, the Ki was 66 nM.

As usually defined, the Ki is the dissociation constant of the complex between target and ligand, obtained from inhibition or displacement.
